Results taken from PubChem BioAssay.
Calls of active or inactive are those of the source.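 The calls were made as follows, unless noted: active = mean duplicate potentiation above the buffer control mean plus 5 SD of buffer wells; inactive = the rest.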

Experiments:
[1] = nonspecific flux increase, KCNQ1-free cells – parental CHO cells, counter-screen for KCNQ1 potentiator project (AID 493006;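 active = duplicate-averaged activation above buffer control mean plus 5 SD of those controls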;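 as to activation: fluorescence ratio of max minus min over baseline after K+ and Tl+ depolarization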); details: parental CHO-K1 cells, FluxOR thallium flux, at 10 µM; hits give high values
Outline: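 Material: untransfected host CHO-K1 cells with FluxOR thallium dye. Timing: overnight 37 °C plating, 90 min RT dye, 20 min compound. Detection: kinetic FluxOR fluorescence, 10 s baseline, 110 s after stimulus. Read-out basis: max-minus-min fluorescence over baseline, percent of buffer-to-R-L3 span. Replicates: duplicate wells per compound, percent values averaged.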

[2] = biological target: Potassium voltage-gated channel subfamily KQT member 1 (Homo sapiens) (UniProt P51787); assay: enhancement of KCNQ1 channel thallium flux – FluxOR thallium flux, CHO cells, duplicates, confirmation (AID 493007;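 active = potentiation averaged over duplicate wells exceeding buffer-only control mean by more than 3 SD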;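 as to outcome: cells depolarized by a potassium plus thallium sulfate stimulus after compound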); details: KCNQ1 cell line, FluxOR thallium flux fluorescence, at 10 µM; hits give high values, % of reference activator effect, buffer zero
Outline: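 Test system – KCNQ1-expressing CHO cell line · Incubation – FluxOR dye loading 90 min, compound exposure 20 min, room temperature · Detection – FluxOR Tl+ flux fluorescence, 10 s baseline plus 110 s recording · Controls – buffer-only wells as 0% and R-L3 activator as 100%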

[3] = biological target: Potassium voltage-gated channel subfamily KQT member 2 (Rattus norvegicus) (UniProt O88943); assay: KCNQ2 thallium flux enhancement – KCNQ2-CHO-K1 cells, selectivity assay for KCNQ1 potentiator project (AID 493009); details: FluxOR thallium flux fluorescence, at 10 µM; hits give high values, scaled: buffer 0, activator control 100;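 also: assay conditions were tuned for KCNQ1 rather than KCNQ2 modulators; signal is max minus min fluorescence divided by baseline after thallium stimulus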
[4] = biological target: Potassium voltage-gated channel subfamily KQT member 1 (Homo sapiens) (UniProt P51787); assay: KCNQ1 activators by electrophysiology – IonWorks patch clamp, KCNQ1-CHO cells, orthogonal assay for KCNQ1 potentiator project, confirmation (AID 493184;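 active = current rise at least 3 SD above the untreated control mean in each of two repeat wells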;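 as to current potentiation: percent change of the same well's current before compound addition so 0% = no change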); details: automated patch clamp current, at 10 µM; hits give high values
Outline: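 Read-out: Percent current increase versus pre-compound level | Assay system: CHO cells carrying KCNQ1 | Measured by: Automated perforated-patch electrophysiology | Medium: External bath solution at pH 7.4 | Dosing: One dose, 10 µM final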

Sequence of Potassium voltage-gated channel subfamily KQT member 2 (Rattus norvegicus) (O88943 whole entry, looked up): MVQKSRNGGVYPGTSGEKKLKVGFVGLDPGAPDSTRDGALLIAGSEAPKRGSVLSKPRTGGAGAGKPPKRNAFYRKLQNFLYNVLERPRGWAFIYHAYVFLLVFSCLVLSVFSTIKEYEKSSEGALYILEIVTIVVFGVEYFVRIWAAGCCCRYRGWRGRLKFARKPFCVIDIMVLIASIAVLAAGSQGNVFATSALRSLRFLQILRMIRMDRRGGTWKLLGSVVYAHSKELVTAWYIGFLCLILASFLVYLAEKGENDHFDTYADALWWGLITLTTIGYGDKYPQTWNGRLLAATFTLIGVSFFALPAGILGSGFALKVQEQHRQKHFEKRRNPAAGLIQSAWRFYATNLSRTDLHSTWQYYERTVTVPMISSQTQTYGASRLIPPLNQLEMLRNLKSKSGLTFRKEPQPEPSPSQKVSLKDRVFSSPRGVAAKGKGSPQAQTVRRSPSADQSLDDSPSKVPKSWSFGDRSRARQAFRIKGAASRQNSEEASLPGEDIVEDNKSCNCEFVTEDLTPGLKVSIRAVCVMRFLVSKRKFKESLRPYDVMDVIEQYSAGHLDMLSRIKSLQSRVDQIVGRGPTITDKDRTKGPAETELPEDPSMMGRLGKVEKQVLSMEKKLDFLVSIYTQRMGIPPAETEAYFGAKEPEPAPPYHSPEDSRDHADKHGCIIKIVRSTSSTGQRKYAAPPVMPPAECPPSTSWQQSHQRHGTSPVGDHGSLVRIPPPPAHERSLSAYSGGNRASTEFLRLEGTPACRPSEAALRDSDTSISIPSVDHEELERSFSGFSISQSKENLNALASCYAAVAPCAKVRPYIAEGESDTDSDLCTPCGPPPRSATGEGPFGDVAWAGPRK
Sequence of Potassium voltage-gated channel subfamily KQT member 1 (Homo sapiens) (P51787 whole entry, looked up): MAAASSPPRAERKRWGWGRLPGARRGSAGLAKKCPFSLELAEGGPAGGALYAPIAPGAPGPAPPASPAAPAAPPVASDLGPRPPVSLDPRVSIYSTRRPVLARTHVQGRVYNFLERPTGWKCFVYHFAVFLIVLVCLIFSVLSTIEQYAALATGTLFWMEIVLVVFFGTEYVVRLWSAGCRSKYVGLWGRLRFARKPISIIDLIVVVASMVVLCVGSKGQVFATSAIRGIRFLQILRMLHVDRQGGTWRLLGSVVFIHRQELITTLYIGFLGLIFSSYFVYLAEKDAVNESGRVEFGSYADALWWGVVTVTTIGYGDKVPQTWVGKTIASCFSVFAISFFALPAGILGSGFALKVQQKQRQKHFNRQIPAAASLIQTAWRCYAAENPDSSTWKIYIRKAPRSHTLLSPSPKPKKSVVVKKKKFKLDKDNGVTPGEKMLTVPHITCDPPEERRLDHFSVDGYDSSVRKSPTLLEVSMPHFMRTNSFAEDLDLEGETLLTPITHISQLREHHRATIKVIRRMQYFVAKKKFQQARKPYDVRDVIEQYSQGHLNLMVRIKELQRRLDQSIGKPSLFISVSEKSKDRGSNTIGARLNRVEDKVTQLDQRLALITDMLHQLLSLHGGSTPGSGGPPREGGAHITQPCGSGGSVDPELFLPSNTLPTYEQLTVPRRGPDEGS

Structure (SMILES) | outcome [1] | potentiation [2] | potentiation [3] | outcome [4] | outcome [2] | outcome [3] | activation [1] | current potentiation [4]
COc1ccc2nc(NC(=S)NC(=O)c3ccco3)sc2c1 | inactive | 42% (active) | 175% (active) | inactive | – | – | – | –
O=C(COC(=O)c1cc(S(=O)(=O)N2CCOCC2)ccc1O)NCCc1ccccc1 | inactive | – | – | inactive | inactive | inactive | – | –
COc1cccc(OC)c1C(=O)Nc1cccc(-c2ccc3nncn3n2)c1 | inactive | – | – | inactive | inactive | inactive | – | –
O=C1C=C(NCc2ccccc2)c2ccccc2C1=O | – | 24% (active) | – | inactive | – | inactive | 140% (active) | –
Nc1c(-c2ccccc2)cnc2c(-c3ccccc3)cnn12 | inactive | – | – | inactive | inactive | inactive | – | –
CCCCN(CCCC)c1ccc(C(=O)c2ccccc2C(=O)O)c(O)c1 | – | 51.5% (active) | 182% (active) | – | – | – | 212% (active) | 15.1% (active)
Cc1noc(C)c1CSc1ncnc2sc(C)c(C)c12 | inactive | – | – | inactive | inactive | inactive | – | –
Cc1cc2ccccn2c1C(=S)NC(=O)c1ccccc1 | – | 102% (active) | 370% (active) | inactive | – | – | 290% (active) | –
COC(=O)c1c(NC(=O)c2ccccc2)sc(C(=O)c2ccccc2)c1C | inactive | – | – | inactive | inactive | inactive | – | –
COc1ccc(OC)c(NC(=O)C(=O)NNC(=O)COc2ccc(Br)cc2C)c1 | – | 346% (active) | 614% (active) | inactive | – | – | 520% (active) | –
CCOC(=O)C1(CC2CCCCO2)CCN(Cc2cc3ccccc3[nH]2)CC1 (stereo not given) | inactive | – | – | inactive | inactive | inactive | – | –
CC1(C)CC(=O)C2=C(C1)c1c(ccc3ccccc13)NC2c1cc([N+](=O)[O-])cc([N+](=O)[O-])c1O (stereo not given) | inactive | – | – | inactive | inactive | inactive | – | –
Cc1cccc(/C=C/C(=O)c2cc(Br)ccc(=O)c2O)c1 | – | 90% (active) | 254% (active) | inactive | – | – | 170% (active) | –
C=CCN1C(=O)C(CC(=O)NCC)SC1=Nc1ccc(S(N)(=O)=O)cc1 (stereo not given) | inactive | – | – | inactive | inactive | inactive | – | –
Cc1c(N2C(=O)/C(=C\c3ccccc3O)SC2=S)c(=O)n(-c2ccccc2)n1C | – | 200% (active) | 392% (active) | inactive | – | – | 398% (active) | –
O=C(NC(=S)N1CCN(c2nc(-c3ccccc3)cs2)CC1)c1cncc(Br)c1 | – | 223% (active) | 505% (active) | inactive | – | – | 384% (active) | –
Cc1nn(CC2CC2)c(=O)n1-c1ccc(F)cc1 | inactive | – | – | inactive | inactive | inactive | – | –
O=S(=O)(NCCOc1ccccc1)c1ccc2ccccc2c1 | inactive | – | – | inactive | inactive | inactive | – | –
COc1ccccc1N1C(=NC(=O)C(C)Oc2ccccc2)SC2CS(=O)(=O)CC21 (stereo not given) | inactive | – | – | inactive | inactive | inactive | – | –
S=c1nc(COc2ccccc2)[nH]c2ccccc12 | – | 212% (active) | 552% (active) | inactive | – | – | 698% (active) | –

Structure (SMILES) | outcome [1] | potentiation [2] | potentiation [3] | outcome [4] | outcome [2] | outcome [3] | activation [1] | current potentiation [4]
CCc1cc2c(=O)n(CCC(C)C)c(=S)[nH]c2s1 | – | 228% (active) | 499% (active) | inactive | – | – | 516% (active) | –
COc1cccc2sc(N(CCCN(C)C)C(=O)c3ccc(S(=O)(=O)N4CCCc5ccccc54)cc3)nc12 | inactive | – | – | inactive | inactive | inactive | – | –
Cc1ccc(-c2cc(-c3n[nH]c(=S)o3)c3ccccc3n2)cc1 | – | 260% (active) | 512% (active) | – | – | – | 468% (active) | 18.8% (active)
CCc1ccc2[nH]c(C(=O)Nc3ccc(F)cc3Br)cc2c1 | inactive | – | – | inactive | inactive | inactive | – | –
COc1ccc(-c2csc(NC(=S)NC(=O)c3cccs3)n2)cc1OC | inactive | 40% (active) | 216% (active) | inactive | – | – | – | –
C[C@@H](NC(=O)OC(C)(C)C)c1nnc(S(=O)(=O)Cc2ccccc2)o1 | inactive | – | 158% (active) | inactive | inactive | – | – | –
CCOc1ccc(NC(=O)C2CCN(S(=O)(=O)c3cccnc3)CC2)cc1 | inactive | – | – | inactive | inactive | inactive | – | –
CCc1ccc(C2c3[nH]c4ccccc4c3CCN2C(=O)CNC(N)=O)cc1 (stereo not given) | inactive | 31% (active) | 156% (active) | inactive | – | – | – | –
O=C(NCc1ccccn1)c1ccc(COc2ccc(Cl)cc2)o1 | – | 26.5% (active) | 156% (active) | inactive | – | – | 138% (active) | –
Cc1nn(CCc2nn[nH]n2)c2nc(-c3ccc(C4CCCCC4)cc3)cc(C(F)(F)F)c12 | – | 58% (active) | 182% (active) | inactive | – | – | 296% (active) | –
Cc1c(C(=O)NC(=S)NCc2cccnc2)oc2ccccc12 | inactive | – | – | inactive | inactive | inactive | – | –
CCOc1ccc2nc(/N=C/c3c(C)[nH]n(-c4ccccc4)c3=O)sc2c1 | – | 360% (active) | 661% (active) | inactive | – | – | 370% (active) | –
Oc1[nH]c2ccc(Br)cc2c1N=NC(=S)NCC1CCCO1 (stereo not given) | – | 37.5% (active) | 204% (active) | inactive | – | – | 182% (active) | –
CON/C=N/C(=S)Nc1ncc(C(F)(F)F)cc1Cl | – | 87.5% (active) | 337% (active) | inactive | – | – | 283% (active) | –
COc1cccc(/C=N/n2c(-c3cccs3)n[nH]c2=S)c1 | – | 160% (active) | 265% (active) | inactive | – | – | 286% (active) | –
COC(=O)c1cccc(NC(=O)CSc2nncn2-c2ccccn2)c1 | inactive | – | – | inactive | inactive | inactive | – | –
Cc1ccc(-c2c(=O)n(O)c3ccccc3[n+]2[O-])cc1 | – | 25% (active) | 184% (active) | inactive | – | – | 202% (active) | –
CCC1(C)Cc2c(sc3nc(SC)[nH]c(=S)c23)CO1 (stereo not given) | – | 194% (active) | 534% (active) | inactive | – | – | 550% (active) | –
COc1ccc(C2C(C(=O)c3ccccc3)=C(C)Nc3nc4ccccc4n32)cc1OC (stereo not given) | inactive | – | – | inactive | inactive | inactive | – | –
CCn1c(SCC(N)=O)nc2sc3c(c2c1=O)CCCC3 | – | 34% (active) | 147% (active) | inactive | – | – | 153% (active) | –

Structure (SMILES) | outcome [1] | potentiation [2] | potentiation [3] | outcome [4] | outcome [2] | outcome [3] | activation [1] | current potentiation [4]
CSC(=S)N/N=C/c1ccc(N(C)C)cc1 | inactive | – | – | inactive | inactive | inactive | – | –
C=C1CCN(c2ccc(C(=O)NCc3ccc(C)cc3)cc2[N+](=O)[O-])CC1 | – | 19.5% (active) | – | inactive | – | inactive | 164% (active) | –
CCCCCCCC/C=C\CCCCCCCC(=O)O | – | 51% (active) | – | inactive | – | inactive | 143% (active) | –
Cc1cc(C)n(-c2nc(NCCN(C)C)c3c4c(sc3n2)COC(C)(C)C4)n1 | inactive | – | – | inactive | inactive | inactive | – | –
CC(C)c1nc2n[nH]c(N)c2c2c1CSC(C)(C)C2 | inactive | 31.5% (active) | – | inactive | – | inactive | – | –
CC1(c2ccc(OC(F)F)cc2)NC(=O)N(CC(=O)Nc2ccc(OC(F)F)cc2)C1=O (stereo not given) | inactive | – | – | inactive | inactive | inactive | – | –
CCn1c(CC(=O)Nc2ccccc2)nnc1SCC(=O)Nc1nncs1 | inactive | – | – | inactive | inactive | inactive | – | –
Cc1nn2c(NCc3ccccn3)cc(C(C)C)nc2c1-c1ccccc1 | inactive | – | – | inactive | inactive | inactive | – | –
Cc1cccc(NC(=S)NNC(=O)c2csc3c2CCC(C)C3)c1 (stereo not given) | – | 86% (active) | 248% (active) | inactive | – | – | 193% (active) | –
COc1cc(OC)cc(C(=O)NNC(=O)C(=O)Nc2cc(OC)c(Cl)cc2OC)c1 | – | 64% (active) | 213% (active) | inactive | – | – | 202% (active) | –
Cc1ccc(OCCN2C(=O)c3ccccc3C2=O)c([N+](=O)[O-])c1 | inactive | – | – | inactive | inactive | inactive | – | –
Cc1ccc2nsnc2c1S(=O)(=O)Nc1cccc2nsnc12 | – | 26% (active) | 174% (active) | inactive | – | – | 143% (active) | –
Oc1c(N=Nc2ccccn2)ccc2ccccc12 | – | 91.5% (active) | 168% (active) | inactive | – | – | 182% (active) | –
CN(C)CCCn1c(=O)n(C2CCCCC2)c(=O)c2c3c(sc21)CCCCC3 | – | 224% (active) | 154% (active) | inactive | – | – | 167% (active) | –
CSc1ccccc1C(=O)NC1CCCc2ccccc21 (stereo not given) | inactive | – | – | inactive | inactive | inactive | – | –
Cc1nc(SC(C)C(=O)c2c(N)n(C)c(=O)n(C)c2=O)c2c(C)c(C)sc2n1 (stereo not given) | – | 86% (active) | 256% (active) | inactive | – | – | 199% (active) | –
COc1cccc(C(=O)NC(=S)Nc2ccc3c4c(cccc24)CC3)c1 | inactive | 25.5% (active) | – | inactive | – | inactive | – | –
Cc1ccc(OCC(=O)NCCCNC(=O)c2ccncc2)cc1C | inactive | – | – | inactive | inactive | inactive | – | –
O=C(O)c1cnn(-c2ccccc2)c1-c1ccncc1 | – | 84% (active) | 202% (active) | inactive | – | – | 145% (active) | –
O=C(O)CSc1c2c(nc3cc(C(=O)Nc4cccc(C(F)(F)F)c4)ccc13)CCC2 | inactive | – | – | inactive | inactive | inactive | – | –
